Assay results as given in ChEMBL document CHEMBL1156534, “Hemopressin is an inverse agonist of CB1 cannabinoid receptors” (Proc Natl Acad Sci U S A, 2007).
The source made the active and inactive calls. The calls are words filed in the database; no cut-off is given here.

Experiments:
[1] = molecular target: T1, Cannabinoid receptor 2 (Rattus norvegicus) (UniProt Q9QZN9); assay: Antagonist activity at Long-Evans rat spleen CB2 receptor assessed as blockade of Hu210-induced increase in GTPgammaS binding; assay type: functional, tissue-based
T1 sequence (whole entry): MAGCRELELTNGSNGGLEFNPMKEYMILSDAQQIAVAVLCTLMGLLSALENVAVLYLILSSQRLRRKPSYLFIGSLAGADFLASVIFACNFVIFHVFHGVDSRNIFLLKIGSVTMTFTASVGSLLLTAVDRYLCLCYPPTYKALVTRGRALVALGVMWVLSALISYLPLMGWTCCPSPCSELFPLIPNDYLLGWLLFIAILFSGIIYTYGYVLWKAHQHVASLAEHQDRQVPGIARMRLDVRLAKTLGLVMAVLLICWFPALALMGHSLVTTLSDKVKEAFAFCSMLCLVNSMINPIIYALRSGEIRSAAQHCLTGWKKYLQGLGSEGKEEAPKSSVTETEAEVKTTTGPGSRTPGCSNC
In short: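 Membranes (10 μg) came from striatum (CB1) or spleen (CB2). They were tested in GTPγS-binding or adenylyl cyclase assays with Hu-210 and test ligand (0–1 μM), or with Hu-210 curves with or without 10 μM peptide; a 1 μM single-point combination was also used. Mean ± SE of triplicates.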

[2] = molecular target: Cannabinoid receptor 1 (Homo sapiens) (UniProt P21554); assay: Antagonist activity at CB1 receptor expressed in Neuro 2A cells assessed as blockade of Hu210-mediated decrease in secreted alkaline phosphatase activity at 1 uM; assay type: functional, cell-based
In short: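 Neuro 2A cells co-expressing pCRE-SeAP and CB1 were serum-starved 16–18 h, then given 10 μM forskolin plus 100 nM Hu-210, with or without 1 μM peptide, for 6 h without serum. Secreted alkaline phosphatase in heat-treated supernatant was measured by CSPD luminescence. Mean ± SEM of sextuplicates, n = 2.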

[3] = molecular target: Cannabinoid receptor 2 (Homo sapiens) (UniProt P34972); assay: Antagonist activity at CB2 receptor expressed in Neuro 2A cells assessed as blockade of Hu210-mediated increase in number of neurite outgrowth at 10 uM after 16 hrs; assay type: functional, cell-based
In short: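 Neuro 2A cells transfected with Flag-tagged CB1 or CB2 were exposed 16 h in 0.1% FBS medium to 100 nM Hu-210 with or without 10 μM peptide. The percentage of cells extending neurites was scored and normalized to untreated cells (100%). Mean ± SE of triplicate experiments.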

[4] = molecular target: Beta-2 adrenergic receptor (Homo sapiens) (UniProt P07550); assay: Antagonist activity at beta2 adrenergic receptor expressed in HEK293 cells assessed as blockade of […] in secreted alkaline phosphatase activity at 1 uM after 6 hrs relative to control; assay type: functional, cell-based
In short: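 HEK-293 cells transiently co-transfected with pCRE-SeAP and a Flag-tagged receptor, 30,000 cells/well on poly-L-lysine. They were serum-starved 16–18 h, then exposed 6 h in serum-free medium to 10 μM forskolin (omitted for β2) plus the receptor agonist (100 nM), with or without peptide (1 μM). Heat-treated supernatant SeAP was read by CSPD chemiluminescence. Mean ± SEM, n = 6.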

Chain of Beta-2 adrenergic receptor (Homo sapiens) (P07550 whole entry, looked up): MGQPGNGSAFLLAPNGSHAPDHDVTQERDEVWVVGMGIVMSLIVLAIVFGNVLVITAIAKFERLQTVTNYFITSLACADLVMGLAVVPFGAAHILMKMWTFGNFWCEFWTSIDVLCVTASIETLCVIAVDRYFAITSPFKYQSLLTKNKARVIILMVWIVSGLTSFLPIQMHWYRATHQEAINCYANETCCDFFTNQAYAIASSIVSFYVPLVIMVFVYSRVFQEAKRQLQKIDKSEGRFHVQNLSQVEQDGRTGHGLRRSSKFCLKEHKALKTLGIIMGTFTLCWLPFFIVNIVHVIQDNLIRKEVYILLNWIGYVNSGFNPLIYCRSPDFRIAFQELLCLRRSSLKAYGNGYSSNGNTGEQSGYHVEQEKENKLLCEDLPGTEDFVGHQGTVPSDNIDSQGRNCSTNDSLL
Chain of Cannabinoid receptor 1 (Homo sapiens) (P21554 whole entry): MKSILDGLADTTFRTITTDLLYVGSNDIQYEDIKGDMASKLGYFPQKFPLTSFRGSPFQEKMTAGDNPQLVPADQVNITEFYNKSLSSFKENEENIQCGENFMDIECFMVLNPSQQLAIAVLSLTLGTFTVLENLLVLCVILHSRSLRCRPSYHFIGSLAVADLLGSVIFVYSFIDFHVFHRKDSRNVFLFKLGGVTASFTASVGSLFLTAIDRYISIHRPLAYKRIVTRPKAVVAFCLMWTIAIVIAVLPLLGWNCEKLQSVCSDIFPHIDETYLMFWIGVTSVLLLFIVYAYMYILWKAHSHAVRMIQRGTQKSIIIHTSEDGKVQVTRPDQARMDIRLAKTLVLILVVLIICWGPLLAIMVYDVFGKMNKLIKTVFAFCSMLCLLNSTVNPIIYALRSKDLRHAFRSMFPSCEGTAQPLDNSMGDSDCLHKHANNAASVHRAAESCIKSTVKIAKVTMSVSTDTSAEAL
Chain of Cannabinoid receptor 2 (Homo sapiens) (P34972 whole entry): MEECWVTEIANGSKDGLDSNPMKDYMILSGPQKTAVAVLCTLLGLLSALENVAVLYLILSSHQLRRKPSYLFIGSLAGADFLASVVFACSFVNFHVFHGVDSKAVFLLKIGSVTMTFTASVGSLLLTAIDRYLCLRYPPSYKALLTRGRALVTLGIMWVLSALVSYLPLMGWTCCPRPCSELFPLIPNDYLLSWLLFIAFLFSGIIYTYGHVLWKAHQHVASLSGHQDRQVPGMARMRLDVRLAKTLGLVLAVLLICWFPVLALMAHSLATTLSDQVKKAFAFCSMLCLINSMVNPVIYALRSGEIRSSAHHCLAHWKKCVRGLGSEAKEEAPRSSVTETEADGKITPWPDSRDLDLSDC

`CC(C)C[C@H](NC(=O)[C@H](Cc1ccccc1)NC(=O)[C@H](CCCCN)NC(=O)[C@H](Cc1ccccc1)NC(=O)[C@H](CC(N)=O)NC(=O)[C@@H](NC(=O)[C@@H]1CCCN1)C(C)C)C(=O)N[C@@H](CO)C(=O)N[C@@H](Cc1cnc[nH]1)C(=O)O` [HEMOPRESSIN] was tested, and the Activity [1] was “inactive”, the Activity [2] was “Active” and the Activity [3] was “inactive”. The Activity [4] was 1.24.
